Data from ChEMBL document CHEMBL1144212, “Design and synthesis of 3-pyrazolyl-thiophene, thieno[2,3-d]pyrimidines as new bioactive and pharmacological activities” (Bioorg Med Chem Lett, 2008).

Tests used:
Salmonella typhi = assay: Antibacterial activity against Salmonella typhi AE 14612 after 48 hrs by disc diffusion method; format: functional, Salmonella enterica subsp. enterica serovar Typhi; conditions: Salmonella enterica, read-out: MIC
Bacillus cereus = assay: Antibacterial activity against Bacillus cereus BTCC19 after 48 hrs by disc diffusion method; format: functional
Procedure, shortened: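 Disc diffusion on nutrient agar. Compounds were dissolved in DMF at 1 mg/mL, applied per disc. Inhibition zones (mm) were read after 48 h at 28 °C. DMF alone was the negative control; ampicillin was the reference.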

Shigella dysenteriae = assay: Antibacterial activity against Shigella dysenteriae AE 14396 after 48 hrs by disc diffusion method; format: functional; conditions: read-out: MIC
Rattus norvegicus [1] = assay: Antiinflammatory activity against carrageenan-induced albino rat hind paw edema model assessed as edema rate at 15 mg/kg, po administered 1 hr before carrageenan challenge measured after 2 hrs; format: functional
Procedure, shortened: (§1)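 Albino rats of both sexes were fasted 18 h, five per group. Dosing was 15 mg/kg orally as an aqueous suspension (tween-80/water vehicle), 1 h before subplantar 0.1 mL 1% w/v carrageenin in the left hind paw. Paw volume was measured by mercury plethysmometer before injection, then hourly for 4 h. Edema rate = (Vt − Vo)/Vo.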

Rattus norvegicus [2] = assay: Antiinflammatory activity against carrageenan-induced albino rat hind paw edema model at 15 mg/kg, po administered 1 hr before carrageenan challenge measured after 3 hrs relative to indomethacin; format: functional
Mus musculus [3] = assay: Analgesic activity in Swiss albino mouse at 20 mg/kg, po assessed as reaction time after 90 mins by hot plate method; format: functional
Procedure, shortened: (§2)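 Swiss albino mice of both sexes (25–30 g), kept at 22 °C on a 12 h light/dark cycle, in groups of five. Given 20 mg/kg orally as an aqueous suspension; aspirin reference at 20 mg/kg orally. Hot plate at 53 °C. Reaction time (placement to hind-paw licking or jumping) was taken before dosing and at 15, 30, 60 and 90 min; 60 s cut-off.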

Mus musculus [4] = assay: Analgesic activity in Swiss albino mouse at 20 mg/kg, po assessed as reaction time after 60 mins by hot plate method; format: functional; procedure, shortened: as §2
Rattus norvegicus [5] = assay: Antiinflammatory activity against carrageenan-induced albino rat hind paw edema model at 15 mg/kg, po administered 1 hr before carrageenan challenge measured after 2 hrs relative to indomethacin; format: functional
Rattus norvegicus [6] = assay: Antiinflammatory activity against carrageenan-induced albino rat hind paw edema model at 15 mg/kg, po administered 1 hr before carrageenan challenge measured after 4 hrs relative to indomethacin; format: functional
Mus musculus [7] = assay: Analgesic activity in Swiss albino mouse at 20 mg/kg, po assessed as reaction time after 30 mins by hot plate method; format: functional; procedure, shortened: as §2
Fusarium equiseti = assay: Antifungal activity against Fusarium equiseti (Corda) Sacc after 48 hrs by poisoned-food technique; format: functional; set-up: concentration or dose not given beside the values
Rattus norvegicus [8] = assay: Antiinflammatory activity against carrageenan-induced albino rat hind paw edema model at 15 mg/kg, po administered 1 hr before carrageenan challenge measured after 1 hr relative to indomethacin; format: functional
Rattus norvegicus [9] = assay: Antiinflammatory activity against carrageenan-induced albino rat hind paw edema model assessed as edema rate at 15 mg/kg, po administered 1 hr before carrageenan challenge measured after 4 hrs; format: functional; procedure, shortened: as §1
Rattus norvegicus [10] = assay: Antiinflammatory activity against carrageenan-induced albino rat hind paw edema model assessed as edema rate at 15 mg/kg, po administered 1 hr before carrageenan challenge measured after 1 hr; format: functional; procedure, shortened: as §1
Rattus norvegicus [11] = assay: Antiinflammatory activity against carrageenan-induced albino rat hind paw edema model assessed as edema rate at 15 mg/kg, po administered 1 hr before carrageenan challenge measured after 3 hrs; format: functional; procedure, shortened: as §1
Rattus norvegicus [12] = assay: Gastrointestinal toxicity in carrageenan-induced albino rat hind paw edema model assessed as induction of ulcerogenicity at 15 mg/kg, po; format: organism-based; set-up: dose 15 mg/kg, route oral; conditions: in vivo
Rattus norvegicus [13] = assay: Antiinflammatory activity against carrageenan-induced albino rat hind paw edema model assessed as edema rate at 10 mg/kg, po administered 1 hr before carrageenan challenge measured after 2 hrs; format: functional
Procedure, shortened: (§3)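 Indomethacin reference group: 10 mg/kg orally as an aqueous suspension, 1 h before carrageenin. Albino rats of both sexes were fasted 18 h, five per group. Edema was induced by subplantar 0.1 mL 1% w/v carrageenin in the left hind paw. Paw volume was read by mercury plethysmometer before injection and hourly for 4 h. Edema rate = (Vt − Vo)/Vo.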

Rattus norvegicus [14] = assay: Antiinflammatory activity against carrageenan-induced albino rat hind paw edema model assessed as edema rate at 10 mg/kg, po administered 1 hr before carrageenan challenge measured after 4 hrs; format: functional; procedure, shortened: as §3
Rattus norvegicus [15] = assay: Antiinflammatory activity against carrageenan-induced albino rat hind paw edema model assessed as edema rate at 10 mg/kg, po administered 1 hr before carrageenan challenge measured after 1 hr; format: functional; procedure, shortened: as §3
Rattus norvegicus [16] = assay: Antiinflammatory activity against carrageenan-induced albino rat hind paw edema model assessed as edema rate at 10 mg/kg, po administered 1 hr before carrageenan challenge measured after 3 hrs; format: functional; procedure, shortened: as §3

SMILES	zone of inhibition (Salmonella typhi) [µg/mL]	zone of inhibition (Bacillus cereus) [mm]	zone of inhibition (Shigella dysenteriae) [µg/mL]	Activity (Rattus norvegicus [1]) [%]	Activity (Rattus norvegicus [2]) [%]	Activity (Mus musculus [3]) [s]	Activity (Mus musculus [4]) [s]	Activity (Rattus norvegicus [5]) [%]	Activity (Rattus norvegicus [6]) [%]	Activity (Mus musculus [7]) [s]	inhibition (Fusarium equiseti) [%]	Activity (Rattus norvegicus [8]) [%]	Activity (Rattus norvegicus [9]) [%]	Activity (Rattus norvegicus [10]) [%]	Activity (Rattus norvegicus [11]) [%]	Activity (Rattus norvegicus [12])	Activity (Rattus norvegicus [13]) [%]	Activity (Rattus norvegicus [14]) [%]	Activity (Rattus norvegicus [15]) [%]	Activity (Rattus norvegicus [16]) [%]
CC1(C)S[C@@H]2[C@H](NC(=O)[C@H](N)c3ccccc3)C(=O)N2[C@H]1C(=O)O [AMPICILLIN]	24	21	30																	
CCOC(=O)c1sc(N)c(C(=O)NNC=O)c1C	34	33	30	-38.2	88.75	4.84	6.9	96	76.17	6.08	65.6	144.25	-31.32	-51.18	-29.58					
CCOC(=O)c1sc(N)c(C(=O)NNc2nc(C)cs2)c1C	29	31	28	-37.17	75.99	4.7	6.46	93.42	64.52	6.68	43.8	127.23	-26.53	-45.14	-25.33					
CCOC(=O)c1sc(N)c(C(=O)NN)c1C		10	6	-8.84	29.4	7.86	6.2	22.22	32.39	6.12	29.3	37.85	-13.32	-13.43	-9.8	Non-toxic				
CCOC(=O)c1sc(N)c(C(=O)NNC(N)=S)c1C	28	20	13	-37.21	88.21	6.14	5.74	93.52	84.19	5.44	28	103.04	-34.62	36.56	-29.4					
CCOC(=O)c1sc(N)c(C(=O)n2nc(C)cc2C)c1C				7.88	25.38	9.78	7.62	19.8	0.61	7.72		-7.27	-0.25	2.58	8.46	Non-toxic				
CCOC(=O)c1sc(N)c(C(=O)N2NC(=O)CC2=O)c1C	15	9	12	-31.04	65.5	10.68	12.42	78.01	65.27	10.22	40	74.8	-26.84	-26.54	-20.9	Non-toxic				
CC(=O)Oc1ccccc1C(=O)O [ASPIRIN]						7.78	6.56			6.66										
COc1ccc2c(c1)c(CC(=O)O)c(C)n2C(=O)c1ccc(Cl)cc1 [INDOMETHACIN]																	-39.79	-41.12	-35.48	-33.33
CCOC(=O)c1sc(NC(C)=O)c(C(=O)OCC)c1C	11	11	14	-12.11	0.12	6.08	5.96	30.44	12.65	7.34	36.3	42.36	-5.2	-15.03	-4					
CCOC(=O)c1sc(N)c(C(=O)N/N=C/c2ccc(OC)cc2)c1C	12	10		-1.52	11.73	9.06	7.72	3.82	32.32	6.42	28	40.59	-13.29	-14.4	-3.91					
CCOC(=O)c1sc2nc(C)n(N)c(=O)c2c1C	15	15	7	-17.93	43.95	6.7	5.04	45.06	37.06	6.46	37.5	84.05	-15.24	-29.82	-14.65					
CCOC(=O)c1sc2[nH]c(=S)n(N)c(=O)c2c1C	17	19	18	-14.54	31.74	7.16	7.24	36.54	59.99	6.6	47.6	85.09	-24.67	-30.19	-10.58					
